Test results from ChEMBL document CHEMBL1949512, “RO4383596, an orally active KDR, FGFR, and PDGFR inhibitor: synthesis and biological evaluation” (Bioorg Med Chem, 2005).

Experiments:
[1] = Clearance in athymic nude mouse at 10 mg/kg, iv; type: ADME, organism-based; design: dose 10 mg/kg, route intravenous; conditions: in vivo
Summary of the method: (§1)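 Athymic nude mice received one dose, either iv 10 mg/kg in 2% DMA/10% PEG400/88% of 40% HPBCD in water, or po 50 mg/kg in 2% Klucel LF/0.1% Tween 80. Retro-orbital or terminal cardiac blood was drawn from 1 min (iv) or 5 min (po) to 24 h into EDTA. Plasma was analysed by LC-MS/MS. Composite parameters were obtained by non-compartmental analysis, with AUC extrapolated to infinity.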

[2] = Tmax in C57/BL6 mouse at 25 mg/kg, po bid for 5 days; type: ADME, organism-based; design: dose 25 mg/kg, route oral; conditions: in vivo
Summary of the method: (§2)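 Female C57/BL6 mice were dosed orally twice daily for 5 days with a suspension in 2% Klucel LF/0.1% Tween 80 in water. Six mice per dose were split into two subgroups of three, each sampled at alternate time points. Retro-orbital blood was taken at 0, 1, 4 and 8 h post-dose into EDTA, and plasma was analysed by LC-MS/MS. Parameters come from mean concentrations; AUC0–8h by linear trapezoidal rule; Cmax and Tmax as observed.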

[3] = Cmax in […] mouse at 100 mg/kg, po; type: ADME, organism-based; design: dose 100 mg/kg, route oral; conditions: in vivo
Summary of the method: (§3)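 A separate group of female mice received one 100 mg/kg oral dose. Median PK parameters were calculated for that cohort.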

[4] = Volume of distribution at steady state in Wistar rat at 5 mg/kg, iv; type: ADME, organism-based; design: dose 5 mg/kg, route intravenous; conditions: in vivo, read-out: Vdss
Summary of the method: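 Single 5 mg/kg iv dose to Wistar rats via femoral arterial catheter, vehicle 2% DMA, 10% PEG400, 88% of 40% HPBCD in water, 2.5 mL/kg. Jugular blood at 1, 7, 15, 30 min and 1, 3, 6, 12, 24 h; plasma by LC-MS/MS. Vdss by non-compartmental analysis per animal, averaged.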

[5] = Cmax in athymic nude mouse at 50 mg/kg, po; type: ADME, organism-based; design: dose 50 mg/kg, route oral; conditions: in vivo; summary of the method: as §1
[6] = Clearance in Wistar rat at 5 mg/kg, iv; type: ADME, organism-based; design: dose 5 mg/kg, route intravenous; conditions: in vivo
Summary of the method: (§4)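 Wistar rats received one dose, either iv 5 mg/kg via femoral arterial catheter (2% DMA/10% PEG400/88% of 40% HPBCD) or po 50 mg/kg (2% Klucel LF/0.1% Tween 80). Blood came from an implanted jugular catheter, up to 24 h (iv) or 48 h (po), into EDTA. Plasma LC-MS/MS; individual non-compartmental parameters were averaged.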

[7] = Half life in athymic nude mouse at 10 mg/kg, iv; type: ADME, organism-based; design: dose 10 mg/kg, route intravenous; conditions: in vivo; summary of the method: as §1
[8] = Tmax in C57/BL6 mouse at 50 mg/kg, po bid for 5 days; type: ADME, organism-based; design: dose 50 mg/kg, route oral; conditions: in vivo; summary of the method: as §2
[9] = AUC in C57/BL6 mouse at 50 mg/kg, po bid for 5 days; type: ADME, organism-based; design: dose 50 mg/kg, route oral; conditions: plasma; summary of the method: as §2
[10] = tested on: Mus musculus; assay: Dose normalized AUC in C57/BL6 mouse at 25 mg/kg, po bid for 5 days; type: ADME, organism-based; design: dose 25 mg/kg, route oral; conditions: in vivo, 120 h; summary of the method: as §2
[11] = Oral bioavailability in Wistar rat at 50 mg/kg; type: ADME, organism-based; conditions: in vivo; summary of the method: as §4
[12] = biological target: Vascular endothelial growth factor receptor 2 (Homo sapiens, UniProt P35968); assay: Inhibition of human recombinant EE-tagged intracellular domain of KDR using biotin-EEEEYFELVAKKKK as substrate by HTRF assay
[13] = Tmax in athymic nude mouse at 50 mg/kg, po; type: ADME, organism-based; design: dose 50 mg/kg, route oral; conditions: in vivo
Summary of the method: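 Athymic nude mice, single oral dose 50 mg/kg in 2% Klucel LF, 0.1% Tween 80 in water, 0.2 mL. Retro-orbital or terminal cardiac blood at 5, 15, 30 min and 1, 2, 4, 8, 16, 24 h; EDTA plasma by LC-MS/MS. Composite parameters; Tmax read from mean concentration–time profile.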

[14] = biological target: Mitogen-activated protein kinase 1 (Homo sapiens, UniProt P28482); assay: Inhibition of ERK2 by IMAP assay
Summary of the method: (§5)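 IMAP fluorescence-polarization assay, in which phosphorylated fluorescent peptide substrates bind immobilized metal beads. Reactions ran at ATP three times Km.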

[15] = AUC in C57/BL6 mouse at 100 mg/kg, po bid for 5 days; type: ADME, organism-based; design: dose 100 mg/kg, route oral; conditions: plasma; summary of the method: as §2
[16] = tested on: Mus musculus; assay: Antiangiogenic activity in C57/BL6 mouse cornea assessed as inhibition of VEGF-induced angiogenesis at 50 mg/kg, po bid for 7 days by corneal pocket assay relative to control; type: functional; conditions: 168 h
Summary of the method: (§6)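 VEGF-impregnated pellets were implanted in corneas of female C57/BL6 mice aged 5–7 weeks. Oral twice-daily dosing started the same day and ran 7 days. The area of vascularization was then quantitated relative to animals given vehicle (2% Klucel LF, 0.1% Tween 80 in water).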

[17] = AUC in C57/BL6 mouse at 25 mg/kg, po bid for 5 days; type: ADME, organism-based; design: dose 25 mg/kg, route oral; conditions: plasma; summary of the method: as §2
[18] = tested on: MDA-MB-435; assay: Antiproliferative activity against human MDA-MB-435 cells
[19] = tested on: Mus musculus; assay: Antiangiogenic activity in C57/BL6 mouse cornea assessed as inhibition of VEGF-induced angiogenesis at 100 mg/kg, po bid for 7 days by corneal pocket assay relative to control; type: functional; conditions: 168 h; summary of the method: as §6
[20] = Cmax in C57/BL6 mouse at 25 mg/kg, po bid for 5 days; type: ADME, organism-based; design: dose 25 mg/kg, route oral; conditions: in vivo; summary of the method: as §2
[21] = tested on: RKO; assay: Antiproliferative activity against human RKO cells
[22] = AUC in Wistar rat at 5 mg/kg, iv; type: ADME, organism-based; design: dose 5 mg/kg, route intravenous; conditions: plasma; summary of the method: as §4
[23] = tested on: Mus musculus; assay: Dose normalized AUC in C57/BL6 mouse at 100 mg/kg, po bid for 5 days; type: ADME, organism-based; design: dose 100 mg/kg, route oral; conditions: in vivo, 120 h; summary of the method: as §2
[24] = Tmax in […] mouse at 100 mg/kg, po; type: ADME, organism-based; design: dose 100 mg/kg, route oral; conditions: in vivo; summary of the method: as §3
[25] = tested on: HUVEC; assay: Antiangiogenic activity in HUVEC assessed as inhibition of bFGF-induced cell proliferation; conditions: Homo sapiens
[26] = biological target: Platelet-derived growth factor receptor (Homo sapiens, UniProt P09619+P16234); assay: Inhibition of human recombinant His-tagged intracellular domain of PDGFR using biotin-EEEEYFELV as substrate by HTRF assay
[27] = biological target: Tyrosine-protein kinase Fyn (Homo sapiens, UniProt P06241); assay: Inhibition of Fyn by IMAP assay
Summary of the method: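 IMAP fluorescence-polarisation assay: kinase activity read as phosphorylated fluorescent peptide substrate binding preferentially to immobilised metal beads. Reactions run with ATP at three times the Km.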

[28] = Cmax in C57/BL6 mouse at 50 mg/kg, po bid for 5 days; type: ADME, organism-based; design: dose 50 mg/kg, route oral; conditions: in vivo; summary of the method: as §2
[29] = AUC in athymic nude mouse at 50 mg/kg, po; type: ADME, organism-based; design: dose 50 mg/kg, route oral; conditions: plasma; summary of the method: as §1
[30] = biological target: Cyclin-dependent kinase 1/cyclin B1 (Homo sapiens, UniProt P06493); assay: Inhibition of CDK1/cyclin B by IMAP assay; type: protein-complex assay; summary of the method: as §5
[31] = Tmax in C57/BL6 mouse at 100 mg/kg, po bid for 5 days; type: ADME, organism-based; design: dose 100 mg/kg, route oral; conditions: in vivo; summary of the method: as §2
[32] = AUC in athymic nude mouse at 10 mg/kg, iv; type: ADME, organism-based; design: dose 10 mg/kg, route intravenous; conditions: plasma; summary of the method: as §1
[33] = tested on: Mus musculus; assay: Dose normalized AUC in […] mouse at 100 mg/kg, po; type: ADME, organism-based; design: dose 100 mg/kg, route oral; conditions: in vivo; summary of the method: as §3
[34] = biological target: Protein kinase C alpha type (Homo sapiens, UniProt P17252); assay: Inhibition of PKCalpha by IMAP assay; summary of the method: as §5
[35] = Cmax in Wistar rat at 50 mg/kg, po; type: ADME, organism-based; design: dose 50 mg/kg, route oral; conditions: in vivo; summary of the method: as §4

Sequence of Cyclin-dependent kinase 1/cyclin B1 (P06493 whole entry): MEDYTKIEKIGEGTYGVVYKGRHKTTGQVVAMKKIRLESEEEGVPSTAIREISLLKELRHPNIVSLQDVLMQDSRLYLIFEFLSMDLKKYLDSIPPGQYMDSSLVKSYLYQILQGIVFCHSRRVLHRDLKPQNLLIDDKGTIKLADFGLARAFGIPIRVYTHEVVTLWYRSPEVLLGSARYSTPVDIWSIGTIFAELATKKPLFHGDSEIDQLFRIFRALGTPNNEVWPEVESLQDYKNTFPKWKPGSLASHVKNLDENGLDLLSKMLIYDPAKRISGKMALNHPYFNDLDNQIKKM
Sequence of Cyclin-dependent kinase 1/cyclin B1 (P14635 whole entry, further chain): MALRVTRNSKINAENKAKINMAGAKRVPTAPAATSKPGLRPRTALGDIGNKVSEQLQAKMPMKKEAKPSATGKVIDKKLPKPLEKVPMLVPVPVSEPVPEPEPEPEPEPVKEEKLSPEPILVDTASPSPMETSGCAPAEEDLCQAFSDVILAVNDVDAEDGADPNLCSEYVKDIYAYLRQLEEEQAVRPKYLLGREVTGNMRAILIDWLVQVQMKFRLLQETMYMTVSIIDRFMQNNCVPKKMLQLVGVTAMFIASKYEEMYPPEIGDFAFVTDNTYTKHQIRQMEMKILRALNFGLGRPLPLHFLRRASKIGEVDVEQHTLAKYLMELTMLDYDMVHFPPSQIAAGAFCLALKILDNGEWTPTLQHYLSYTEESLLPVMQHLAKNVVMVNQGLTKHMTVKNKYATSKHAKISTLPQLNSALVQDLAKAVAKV
Sequence of Vascular endothelial growth factor receptor 2 (P35968 whole entry, the tested form may be a part): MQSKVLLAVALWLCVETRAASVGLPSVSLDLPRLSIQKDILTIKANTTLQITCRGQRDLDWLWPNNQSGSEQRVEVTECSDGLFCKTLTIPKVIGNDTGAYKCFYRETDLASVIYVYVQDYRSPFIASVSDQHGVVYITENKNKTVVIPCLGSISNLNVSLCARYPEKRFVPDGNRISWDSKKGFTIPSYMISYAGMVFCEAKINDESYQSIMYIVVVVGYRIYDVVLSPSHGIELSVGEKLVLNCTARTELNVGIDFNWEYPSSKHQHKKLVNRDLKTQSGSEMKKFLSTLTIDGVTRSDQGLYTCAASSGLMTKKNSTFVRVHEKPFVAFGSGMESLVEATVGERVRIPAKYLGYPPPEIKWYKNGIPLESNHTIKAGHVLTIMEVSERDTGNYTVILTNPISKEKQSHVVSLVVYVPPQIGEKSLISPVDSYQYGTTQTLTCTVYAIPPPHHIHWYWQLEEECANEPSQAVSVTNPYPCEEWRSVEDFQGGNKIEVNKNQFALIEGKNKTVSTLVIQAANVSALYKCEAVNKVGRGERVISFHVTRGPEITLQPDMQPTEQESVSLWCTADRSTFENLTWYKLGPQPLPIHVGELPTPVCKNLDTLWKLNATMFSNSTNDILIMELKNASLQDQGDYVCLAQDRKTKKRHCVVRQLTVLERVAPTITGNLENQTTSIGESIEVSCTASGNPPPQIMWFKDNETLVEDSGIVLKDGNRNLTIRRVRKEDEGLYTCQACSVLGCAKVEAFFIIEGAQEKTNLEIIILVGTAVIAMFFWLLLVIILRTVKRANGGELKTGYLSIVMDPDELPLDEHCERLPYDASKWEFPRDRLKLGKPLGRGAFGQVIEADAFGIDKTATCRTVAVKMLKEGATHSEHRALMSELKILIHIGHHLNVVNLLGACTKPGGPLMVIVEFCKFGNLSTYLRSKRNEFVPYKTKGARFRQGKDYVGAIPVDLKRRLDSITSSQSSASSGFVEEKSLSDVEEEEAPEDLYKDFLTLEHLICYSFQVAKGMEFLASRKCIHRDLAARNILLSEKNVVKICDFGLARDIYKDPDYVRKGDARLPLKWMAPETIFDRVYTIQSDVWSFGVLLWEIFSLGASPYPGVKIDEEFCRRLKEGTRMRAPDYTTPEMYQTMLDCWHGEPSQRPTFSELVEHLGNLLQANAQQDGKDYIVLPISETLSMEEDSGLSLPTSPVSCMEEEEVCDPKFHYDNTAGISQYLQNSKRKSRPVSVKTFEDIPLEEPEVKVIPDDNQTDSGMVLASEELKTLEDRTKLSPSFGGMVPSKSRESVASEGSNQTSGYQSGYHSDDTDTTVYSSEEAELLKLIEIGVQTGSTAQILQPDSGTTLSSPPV
Sequence of Tyrosine-protein kinase Fyn (P06241 whole entry): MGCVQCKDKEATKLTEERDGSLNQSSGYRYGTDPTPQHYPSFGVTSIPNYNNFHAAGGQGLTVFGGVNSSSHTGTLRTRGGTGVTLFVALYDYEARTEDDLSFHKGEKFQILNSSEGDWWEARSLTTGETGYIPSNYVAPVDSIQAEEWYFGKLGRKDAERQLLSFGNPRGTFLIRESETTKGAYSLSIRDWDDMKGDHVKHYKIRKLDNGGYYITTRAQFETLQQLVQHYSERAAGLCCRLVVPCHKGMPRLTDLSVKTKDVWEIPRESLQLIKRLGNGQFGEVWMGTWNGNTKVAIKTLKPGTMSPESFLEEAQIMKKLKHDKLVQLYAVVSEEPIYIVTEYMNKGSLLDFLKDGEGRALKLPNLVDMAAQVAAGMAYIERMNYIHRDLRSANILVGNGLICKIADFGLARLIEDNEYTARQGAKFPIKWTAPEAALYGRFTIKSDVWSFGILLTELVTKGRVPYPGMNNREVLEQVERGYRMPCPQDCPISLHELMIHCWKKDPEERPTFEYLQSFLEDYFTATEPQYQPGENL
Sequence of Mitogen-activated protein kinase 1 (P28482 whole entry): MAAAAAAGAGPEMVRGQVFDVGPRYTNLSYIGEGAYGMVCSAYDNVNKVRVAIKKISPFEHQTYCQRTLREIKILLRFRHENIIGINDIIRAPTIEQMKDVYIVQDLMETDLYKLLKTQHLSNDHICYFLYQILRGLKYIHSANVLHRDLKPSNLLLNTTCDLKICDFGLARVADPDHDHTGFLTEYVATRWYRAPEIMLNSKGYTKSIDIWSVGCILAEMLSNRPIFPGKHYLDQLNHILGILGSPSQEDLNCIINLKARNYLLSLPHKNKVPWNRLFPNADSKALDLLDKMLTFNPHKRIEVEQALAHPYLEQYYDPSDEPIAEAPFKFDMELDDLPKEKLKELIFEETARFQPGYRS

In the case of `COc1ccc(N2Cc3cnc(Nc4ccccc4)nc3N([C@@H]3CC[C@@H](O)C3)C2=O)cc1` (racemic), the clearance [1] is reported as 15.1 mL/min/kg, the Tmax [2] is reported as 30 min and the Cmax [3] is reported as 37600 ng/mL. For the same compound, the Vd [4] was 5.3 L/kg, the Cmax [5] was 16500 ng/mL and the clearance [6] was 23.1 mL/min/kg. For the same compound, the half-life [7] was 180 min, the Tmax [8] was 30 min and the AUC at 120 h [9] was 75500 ng·h/mL. For the same compound, the AUC/dose [10] was 1199 ng·h/mL/mg/kg, the bioavailability [11] was 65% and the IC50 [12] was 0.044 µM. The Tmax [13] was 15 min, the IC50 [14] was 3.04 µM and the AUC at 120 h [15] was 150000 ng·h/mL. The inhibition in vivo at 50 mg/kg [16] was 91%, the AUC at 120 h [17] was 30000 ng·h/mL and the IC50 [18] was 4.2 µM. For the same compound, the inhibition in vivo at 100 mg/kg [19] was 99%, the Cmax [20] was 12000 ng/mL and the IC50 [21] was 2.3 µM. It also gave an AUC [22] of 4010 ng·h/mL, an AUC/dose [23] of 1458 ng·h/mL/mg/kg and a Tmax [24] of 30 min. It also gave an IC50 [25] of 0.15 µM, an IC50 [26] of 0.033 µM and an IC50 [27] of 0.322 µM. For the same compound, the Cmax [28] was 28400 ng/mL, the AUC [29] was 51300 ng·h/mL and the IC50 [30] was over 125 µM. The Tmax [31] was 30 min, the AUC [32] was 11100 ng·h/mL and the AUC/dose [33] was 1458 ng·h/mL/mg/kg. It also gave an IC50 [34] of over 125 µM and a Cmax [35] of 7180 ng/mL.
